# Assay results from different studies.
# Protocols differ between the studies behind these lines.
# Target: Cyclin-dependent kinase 11B (CDK11B, Homo sapiens, UniProt P21127)
# Method: competition with immobilised ligand
Structure (SMILES),read-out,concentration,remaining binding
CCN1CCN(Cc2ccc(C(=O)Nc3ccc(C)c(Oc4ccc5c(c4)CC(=O)N5)c3)cc2C(F)(F)F)CC1,binding,1 µM,100%
N#CC1(c2ccccn2)CCN(Cc2cc(C(=O)N3CCCC3)c(=O)n3ccccc23)CC1,cell-free assay,1 µM,80%
FC(F)(F)Oc1cccc(-c2cnc3ccc(-c4ccncc4)nn23)c1,cell-free assay,5 µM,100%
O=C(c1ccc(Nc2nccc(-c3cc4ccccc4s3)n2)cc1)N1CCC(N2CCCC2)CC1,binding,1 µM,71%
CN(CCCC(F)(F)F)c1nccc(-c2cnn3ncccc23)n1,binding,1 µM,94%
COc1ccc2cc(OCC3(C(=O)O)CN(C(=O)c4ccc(F)cc4)C3)ccc2c1,cell-free assay,1 µM,100%
CN(C)c1nccc(-c2cnn3ncccc23)n1,binding,1 µM,100%
O=C(NCCCN1CCOCC1)c1ccc(Nc2ncc(Cl)c(-c3ccc(Cl)s3)n2)cc1,binding,1 µM,33%
C[C@H]1CCN(c2nccc(-c3cnn4ncccc34)n2)C1,binding,1 µM,90%
O=C(c1ccc(Nc2ncc(Cl)c(-c3cc4ccccc4s3)n2)cc1)N1CCC(N2CCCC2)CC1,binding,1 µM,80%
C[C@@H](c1ccc(-n2cnc3c(N)ncnc32)cc1)N1CCc2nn(C)c(Cc3ccccc3)c2C1=O,binding,0.1 µM,86%
CNC(=O)[C@@H]1CC[C@@H](n2c(-c3ccc4cnccc4c3)nc3ccc(C(=O)NCc4cccc(C(N)=O)c4)cc32)C1,binding,1 µM,100%
CO[C@H]1CC[C@H](CNc2ccc(S(=O)(=O)NC(=O)c3ccc(N4CCN(CC5=C(c6ccc(Cl)cc6)CC(C)(C)CC5)CC4)cc3Oc3cnc4[nH]ccc4c3)cc2[N+](=O)[O-])CC1,cell-free assay,1 µM,98%
CC1CCCN1c1nccc(-c2cnn3ncccc23)n1 (stereo not drawn),binding,1 µM,100%
C=CC(=O)N1CCC(C(=O)NCC(=O)N2CCN(c3nc(-c4cnc(N)nc4C(F)F)nc(N4CCOCC4)n3)CC2)CC1,binding,1 µM,100%
CSc1cccnc1N1CCN(Cc2nc3ccccc3[nH]2)CC1,cell-free assay,1 µM,100%
CN(C)c1nccc(-c2cnc3ncccn23)n1,binding,1 µM,100%
O=C(NC[C@@H]1[C@H]2CN(C(=O)OCc3cc(C(F)(F)F)cc(C(F)(F)F)c3)C[C@@H]12)c1ccc2[nH]nnc2c1,cell-free assay,1 µM,100%
N[C@@H]1CCN(c2nccc(-c3cnn4ncccc34)n2)C1,binding,1 µM,100%
CC(=O)N1CCC(c2ccc(C(=O)NC(=N)N)cc2C(F)(F)F)CC1,cell-free assay,1 µM,100%
O=C(NCC1CCOCC1)c1n[nH]cc1NC(=O)c1c(F)cccc1F,binding,1 µM,96%
